The record followed here is ChEMBL document CHEMBL4007381, “Synthesis, X-ray crystal structure and anti-tumor activity of calix[n]arene polyhydroxyamine derivatives” (Eur J Med Chem, 2016).

One experiment deals with A549. The experiment can be described thus: Cytotoxicity against human A549 cells assessed as reduction in cell viability at 10 uM measured after 72 hrs by SRB assay relative to control. The note with it: A549, 72 h, read-out: GI. It counts as functional. The gist of the method: (§1)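 Adherent cells were seeded at 1-5 × 10⁴/well and grown 24 h at 37 °C in 5% CO₂. They were treated at a single 10 µM concentration for 72 h in triplicate wells. Read-out was SRB staining after TCA fixation, with dye dissolved in Tris base and OD read at 565 nm. Viability was expressed relative to control.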
A general note: The SRB assay estimates cell density from bound dye.

Experiment [1] concerns SW1990. The experiment can be described thus: Cytotoxicity against human SW1990 cells assessed as reduction in cell viability at 10 uM measured after 72 hrs by SRB assay relative to control. The settings on record: SW1990, 72 h, read-out: GI. It counts as functional. The gist of the method:
as §1

In experiment [2] the test system is MDA-MB-231. The experiment can be described thus: Cytotoxicity against human MDA-MB-231 cells assessed as reduction in cell viability at 10 uM measured after 72 hrs by SRB assay relative to control. It counts as functional. The settings on record: MDA-MB-231, 72 h, read-out: GI. The gist of the method: as §1
Experiment [3] deals with SK-OV-3. The experiment can be described thus: Cytotoxicity against human SKOV3 cells assessed as reduction in cell viability at 10 uM measured after 72 hrs by SRB assay relative to control. It counts as functional. The note with it: SK-OV-3, 72 h, read-out: GI. The gist of the method: as §1
Experiment [4] relates to HeLa. The experiment in a line: Cytotoxicity against human HeLa cells assessed as reduction in cell viability at 10 uM measured after 72 hrs by SRB assay relative to control. It counts as functional. The settings on record: read-out: GI. An outline of the steps:
as §1

For experiment [5], the system named is Raji. The experiment can be described thus: Cytotoxicity against human Raji cells assessed as reduction in cell viability at 10 uM measured after 72 hrs by MTT assay relative to control. It counts as functional. The settings on record: read-out: GI. An outline of the steps:
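Raji suspension cells were seeded at 1-5 × 10⁴/well and grown 24 h. They were treated at 10 µM for 72 h in triplicate wells. Read-out was MTT for 4 h, then solubilization in HCl/isopropanol/SDS overnight and OD at 550 nm, relative to control.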
(Tetrazolium assays rely on reduction of a dye to a coloured formazan, in cell work by metabolically active cells.)

Experiment [6] relates to SK-OV-3. The experiment in a line: Cell cycle arrest in human SKOV3 cells assessed as accumulation at G0/G1 phase at 10 uM measured after 48 hrs by propidium iodide staining-based FACS analysis. It counts as functional.
Experiment [7] relates to SK-OV-3. The experiment can be described thus: Cytotoxicity against human SKOV3 cells assessed as reduction in cell viability measured after 72 hrs by SRB assay. It counts as functional, cell-based. The settings on record: SK-OV-3, 72 h. The gist of the method:
(§2)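 Adherent cells in log phase were seeded at 1-5 × 10⁴/well and grown 24 h at 37 °C in 5% CO₂. They were exposed to 10 concentrations for 72 h, three wells each, then fixed with TCA and stained with SRB. Bound dye was dissolved in Tris base and read at OD 565 nm. Survival was expressed relative to vehicle (100%). Means came from ≥3 independent experiments, and apparent IC50 was read from the dose-response curves.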

The subject of experiment [8] is SK-OV-3. The experiment in a line: Cell cycle arrest in human SKOV3 cells assessed as decrease in accumulation at G2/M phase at 10 uM measured after 48 hrs by propidium iodide staining-based FACS analysis. It counts as functional. (In general: Flow cytometry measures light scatter and fluorescence of single cells or particles in a stream.)
For experiment [9], the system named is MDA-MB-231. The experiment in a line: Cytotoxicity against human MDA-MB-231 cells assessed as reduction in cell viability measured after 72 hrs by SRB assay. The settings on record: MDA-MB-231, 72 h. It counts as functional, cell-based. An outline of the steps:
as §2

Experiment [10] relates to SK-OV-3. The experiment in a line: Cell cycle arrest in human SKOV3 cells assessed as decrease in accumulation at S phase at 10 uM measured after 48 hrs by propidium iodide staining-based FACS analysis. It counts as functional.
Experiment [11] relates to Raji. The experiment in a line: Cytotoxicity against human Raji cells assessed as reduction in cell viability measured after 72 hrs by MTT assay. It counts as functional, cell-based. The gist of the method:
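Raji suspension cells (RPMI 1640, 10% FBS) were seeded at 1-5 × 10⁴/well and grown 24 h at 37 °C in 5% CO₂. They were exposed to 10 concentrations for 72 h in triplicate wells. MTT was added for 4 h, then HCl/isopropanol/SDS was added overnight, and OD was read at 550 nm. Data are means of ≥3 independent experiments, relative to vehicle, with apparent IC50 taken from the dose-response curves.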

The subject of experiment [12] is HeLa. The experiment in a line: Cytotoxicity against human HeLa cells assessed as reduction in cell viability measured after 72 hrs by SRB assay. It counts as functional, cell-based. An outline of the steps:
as §2

Experiment [13] relates to SW1990. The experiment in a line: Cytotoxicity against human SW1990 cells assessed as reduction in cell viability measured after 72 hrs by SRB assay. The settings on record: SW1990, 72 h. It counts as functional, cell-based. An outline of the steps: as §2

As a reminder, the IC50 is the point on the concentration scale where inhibition reaches its midpoint.

Molecules are shown by their SMILES. Active and inactive are the calls of the source. The calls are words filed in the database; no cut-off is given here.

With `O=C(COc1c2cccc1Cc1cccc(c1OCC(=O)NCCO)Cc1cccc(c1OCC(=O)NCCO)Cc1cccc(c1OCC(=O)NCCO)Cc1cccc(c1OCC(=O)NCCO)Cc1cccc(c1OCC(=O)NCCO)C2)NCCO`, the inhibition of growth at 10 µM in the experiment with A549 was 7%; in the experiment on SW1990 [1], 3%; in the experiment on MDA-MB-231 [2], 4%; in the experiment with SK-OV-3 [3] it was 10%; with HeLa [4] it was 6%; in the experiment on Raji [5] it was 18%.

Turning to `O=C(COc1c2cccc1Cc1cccc(c1OCC(=O)NCCO)Cc1cccc(c1OCC(=O)NCCO)Cc1cccc(c1OCC(=O)NCCO)Cc1cccc(c1OCC(=O)NCCO)Cc1cccc(c1OCC(=O)NCCO)Cc1cccc(c1OCC(=O)NCCO)Cc1cccc(c1OCC(=O)NCCO)C2)NCCO`, the inhibition of growth at 10 µM in the experiment with A549 is 2%; with SW1990 [1] it was 4%; in the experiment on MDA-MB-231 [2], 27%; with SK-OV-3 [3], 1%; in the experiment with HeLa [4], 32%; in the experiment with Raji [5] it was 7%.

`O=C(COc1c2cccc1Cc1cccc(c1O)Cc1cccc(c1OCC(=O)N(CCO)CCO)Cc1cccc(c1O)C2)N(CCO)CCO`: the inhibition of growth at 10 µM with A549 turned out to be 7%; in the experiment on SW1990 [1], 4%; in the experiment on MDA-MB-231 [2] it was 22%; in the experiment on SK-OV-3 [3], 34%; in the experiment on HeLa [4], 38%; in the experiment with Raji [5] it was 34%.

On to `CC(C)(C)c1cc2c(OCC(=O)NCCO)c(c1)Cc1cc(C(C)(C)C)cc(c1OCC(=O)NCCO)Cc1cc(C(C)(C)C)cc(c1OCC(=O)NCCO)Cc1cc(C(C)(C)C)cc(c1OCC(=O)NCCO)Cc1cc(C(C)(C)C)cc(c1OCC(=O)NCCO)Cc1cc(C(C)(C)C)cc(c1OCC(=O)NCCO)C2`, for which the inhibition of growth at 10 µM stood at 7% in the experiment on A549; 4% in the experiment with SW1990 [1]; 12% with MDA-MB-231 [2]; 24% in the experiment on SK-OV-3 [3]; 40% with HeLa [4]; 38% with Raji [5].

Consider `O=C(COc1c2cccc1Cc1cccc(c1OCC(=O)N(CCO)CCO)Cc1cccc(c1OCC(=O)N(CCO)CCO)Cc1cccc(c1OCC(=O)N(CCO)CCO)Cc1cccc(c1OCC(=O)N(CCO)CCO)Cc1cccc(c1OCC(=O)N(CCO)CCO)C2)N(CCO)CCO`, for which the inhibition of growth at 10 µM stood at 5% in the experiment on A549; 0% with SW1990 [1]; 22% with MDA-MB-231 [2]; 19% in the experiment on SK-OV-3 [3]; 9% in the experiment on HeLa [4]; 6% in the experiment with Raji [5].

Consider `CC(C)(C)c1cc2c(OCC(=O)NCCO)c(c1)Cc1cc(C(C)(C)C)cc(c1OCC(=O)NCCO)Cc1cc(C(C)(C)C)cc(c1OCC(=O)NCCO)Cc1cc(C(C)(C)C)cc(c1OCC(=O)NCCO)Cc1cc(C(C)(C)C)cc(c1OCC(=O)NCCO)Cc1cc(C(C)(C)C)cc(c1OCC(=O)NCCO)Cc1cc(C(C)(C)C)cc(c1OCC(=O)NCCO)Cc1cc(C(C)(C)C)cc(c1OCC(=O)NCCO)C2`, for which the inhibition of growth at 10 µM with A549 came out at 8%; in the experiment with SW1990 [1], 5%; in the experiment with MDA-MB-231 [2], 12%; in the experiment with SK-OV-3 [3], 26%; in the experiment on HeLa [4], 23%; with Raji [5], 24%.

On to `O=C(COc1c2cccc1Cc1cccc(c1OCC(=O)N(CCO)CCO)Cc1cccc(c1OCC(=O)N(CCO)CCO)Cc1cccc(c1OCC(=O)N(CCO)CCO)Cc1cccc(c1OCC(=O)N(CCO)CCO)Cc1cccc(c1OCC(=O)N(CCO)CCO)Cc1cccc(c1OCC(=O)N(CCO)CCO)Cc1cccc(c1OCC(=O)N(CCO)CCO)C2)N(CCO)CCO`, for which the inhibition of growth at 10 µM in the experiment on A549 is 6%; in the experiment on SW1990 [1], 2%; in the experiment on MDA-MB-231 [2], 13%; in the experiment on SK-OV-3 [3] it was 25%; in the experiment on HeLa [4], 18%; in the experiment on Raji [5], 11%.

In the case of `O=C(COc1c2cccc1Cc1cccc(c1O)Cc1cccc(c1OCC(=O)NCCO)Cc1cccc(c1O)C2)NCCO`, the inhibition of growth at 10 µM in the experiment with A549 was 13%; with SW1990 [1], 10%; in the experiment on MDA-MB-231 [2], 57%; in the experiment with SK-OV-3 [3], 86%; in the experiment on HeLa [4] it was 46%; in the experiment on Raji [5] it was 29%. Also, the outcome in the experiment on SK-OV-3 [6], in the experiment on SK-OV-3 [8] and in the experiment on SK-OV-3 [10] was Active. Also, the IC50 in the experiment with SK-OV-3 [7] came to 2.3 µM; with MDA-MB-231 [9], 1.6 µM.

For the compound `CC(C)(C)c1cc2c(O)c(c1)Cc1cc(C(C)(C)C)cc(c1OCC(=O)N(CCO)CCO)Cc1cc(C(C)(C)C)cc(c1O)Cc1cc(C(C)(C)C)cc(c1OCC(=O)N(CCO)CCO)C2`, the inhibition of growth at 10 µM is 16% in the experiment with A549; 59% in the experiment with SW1990 [1]; 95% with MDA-MB-231 [2]; 42% with SK-OV-3 [3]; 95% in the experiment on HeLa [4]; 77% in the experiment on Raji [5]. In addition, the IC50 with Raji [11] was 11.2 µM; in the experiment with HeLa [12] it was 8.1 µM; with MDA-MB-231 [9], 5.2 µM; in the experiment with SW1990 [13] it was 11.3 µM.

With `CC(C)(C)c1cc2c(OCC(=O)N(CCO)CCO)c(c1)Cc1cc(C(C)(C)C)cc(c1OCC(=O)N(CCO)CCO)Cc1cc(C(C)(C)C)cc(c1OCC(=O)N(CCO)CCO)Cc1cc(C(C)(C)C)cc(c1OCC(=O)N(CCO)CCO)Cc1cc(C(C)(C)C)cc(c1OCC(=O)N(CCO)CCO)Cc1cc(C(C)(C)C)cc(c1OCC(=O)N(CCO)CCO)C2`, the inhibition of growth at 10 µM in the experiment on A549 is 0%; in the experiment with SW1990 [1], 26%; with MDA-MB-231 [2], 0%; in the experiment on SK-OV-3 [3], 26%; in the experiment with HeLa [4] it was 0%; in the experiment with Raji [5], 14%.

Regarding `CC(C)(C)c1cc2c(OCC(=O)N(CCO)CCO)c(c1)Cc1cc(C(C)(C)C)cc(c1OCC(=O)N(CCO)CCO)Cc1cc(C(C)(C)C)cc(c1OCC(=O)N(CCO)CCO)Cc1cc(C(C)(C)C)cc(c1OCC(=O)N(CCO)CCO)Cc1cc(C(C)(C)C)cc(c1OCC(=O)N(CCO)CCO)Cc1cc(C(C)(C)C)cc(c1OCC(=O)N(CCO)CCO)Cc1cc(C(C)(C)C)cc(c1OCC(=O)N(CCO)CCO)Cc1cc(C(C)(C)C)cc(c1OCC(=O)N(CCO)CCO)C2`, the inhibition of growth at 10 µM was found to be 0% in the experiment on A549; 5% with SW1990 [1]; 11% in the experiment with MDA-MB-231 [2]; 25% in the experiment with SK-OV-3 [3]; 10% in the experiment on HeLa [4]; 11% in the experiment on Raji [5].
